PMC4281708 (Cancer research, 2012)
Residue numbers refer to the chain shown, from its start. Entries after “also recorded” stand apart in the source; their conditions may differ. Read-outs that look alike come from different tables or passages of the source.

How the values were obtained:
VCaP cells = test: Cell viability; type: cell-based, human; details: for growth inhibition of VCaP cells stimulated by spironolactone: 0.1, 1 or 5μM abiraterone, 10μM bicalutamide or 10μM MDV3100, 7 days; for proliferation of VCaP (WT-AR): 1 and 10μM, CSS, 7 days
LNCaP cells = test: Cell viability; type: cell-based, human; details: for growth inhibition of LNCaP cells stimulated by eplerenone / growth inhibition of LNCaP cells stimulated by spironolactone: 0.1, 1 or 5μM abiraterone, 10μM bicalutamide or 10μM MDV3100, 7 days; for proliferation of hormone-stripped LNCaP (T877A-AR): 1 and 10μM, CSS, 7 days
[1] = tested on: PSA and TMPRSS2 mRNA expression in LNCaP cells; test: Quantitative RT-PCR of AR-regulated genes, LNCaP; type: cell-based, human
Summary of the method: (§1)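 Cells held 24 h in phenol red-free medium with charcoal-stripped serum, then treated 5 h with test compound (0.1–10 µM) or 0.1nM R1881. After RNA extraction and cDNA synthesis, SYBR Green qPCR for PSA and TMPRSS2 used 50ng cDNA per reaction, each sample run in duplicate. Normalised to actin and GAPDH, relative to a reference sample (2^-ΔΔCt). 3 independent experiments, mean ± SEM.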

[2] = tested on: castration-resistant prostate cancer (CRPC); details: 1000mg abiraterone daily ref 1, 2; cited from earlier work
AR = details: cited from earlier work
WT-AR = target: T1, WT-AR (Homo sapiens, UniProt P10275); test: cell-based; type: binding
T1 sequence (P10275 1-920): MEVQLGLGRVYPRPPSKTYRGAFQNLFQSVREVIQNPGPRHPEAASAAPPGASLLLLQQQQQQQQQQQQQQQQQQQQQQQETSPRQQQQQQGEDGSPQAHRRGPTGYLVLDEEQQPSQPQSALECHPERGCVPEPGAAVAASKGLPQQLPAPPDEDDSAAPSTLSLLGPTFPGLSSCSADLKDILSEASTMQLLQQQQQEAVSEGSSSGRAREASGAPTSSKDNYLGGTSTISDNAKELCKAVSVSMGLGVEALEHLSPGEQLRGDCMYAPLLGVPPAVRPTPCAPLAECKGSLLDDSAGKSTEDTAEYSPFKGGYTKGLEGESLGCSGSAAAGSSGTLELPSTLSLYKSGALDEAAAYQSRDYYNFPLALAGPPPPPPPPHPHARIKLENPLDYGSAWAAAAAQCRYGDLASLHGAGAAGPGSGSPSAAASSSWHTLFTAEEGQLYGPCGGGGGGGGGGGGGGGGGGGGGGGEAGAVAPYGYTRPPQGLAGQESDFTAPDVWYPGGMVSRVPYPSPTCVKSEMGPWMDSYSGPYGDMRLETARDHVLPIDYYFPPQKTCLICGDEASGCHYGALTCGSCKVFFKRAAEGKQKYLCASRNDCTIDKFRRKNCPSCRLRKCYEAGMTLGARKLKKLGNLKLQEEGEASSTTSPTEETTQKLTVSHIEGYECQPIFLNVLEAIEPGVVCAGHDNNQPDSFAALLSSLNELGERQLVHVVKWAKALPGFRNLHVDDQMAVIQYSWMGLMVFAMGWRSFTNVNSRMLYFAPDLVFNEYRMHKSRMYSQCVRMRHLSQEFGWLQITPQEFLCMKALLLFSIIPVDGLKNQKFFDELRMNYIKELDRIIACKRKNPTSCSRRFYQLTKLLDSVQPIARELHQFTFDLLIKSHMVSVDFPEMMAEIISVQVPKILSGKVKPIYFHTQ

Solubility in cell media = type: physicochemical; details: plasma or biological fluid, kinetic from dmso stock
[3] = patients ref 2; cited from earlier work
T877A-AR [4] = target: T2, T877A-AR (Homo sapiens, UniProt P10275, T878A); test: cell-based; type: binding
T2 sequence (P10275 1-920 T878A): T1 sequence (P10275 1-920) with T878A

T877A-AR [5] = target: T2, T877A-AR; type: cell-based
DU145 = test: Cell proliferation, DU145; type: cell-based, human; details: AR-negative prostate cancer cell line
PC-3 = test: Cell proliferation, PC-3; type: cell-based, human; details: AR-negative prostate cancer cell line
LNCaP (T877A-AR) = target: T3, LNCaP (T877A-AR) (Homo sapiens, UniProt P10275, T878A); test: cell-based; type: binding
T3 sequence (P10275 1-920 T878A): T1 sequence (P10275 1-920) with T878A

[6] = tested on: WT or mutant AR (T877A, D879G, W741C, M749L, R629Q); test: ARE3-luciferase reporter assay in PC-3 cells, WT and mutant AR panel; type: cell-based, human
[7] = tested on: WT or mutant human AR (T877A, G142V, P533S, T575A, H874Y, R629Q); test: GRE2-TATA-Luc reporter assay in COS-7 cells co-transfected with AR; type: cell-based
W741C-AR = test: PSA-ARE3-luc luciferase reporter assay in transfected PC-3 cells, W741C-AR; type: cell-based, human
wild-type (WT)-AR [8] = test: PSA-ARE3-luc luciferase reporter assay in transfected PC-3 cells, WT-AR; type: cell-based, human; details: compared to R1881
[9] = 100mg eplerenone ref 6, cited from earlier work
D879G-AR = test: PSA-ARE3-luc luciferase reporter assay in transfected PC-3 cells, D879G-AR; type: cell-based, human; details: compared to R1881
Summary of the method: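 Human AR expression plasmid carrying the mutation (confirmed by sequencing) co-transfected with PSA-ARE3-luc reporter into PC-3 cells. Cells grown 30 h in phenol red-free RPMI 1640 with 10% charcoal-stripped serum, then exposed 16 h to test compound (DMSO ≤0.2%) with R1881 as reference agonist. Luminescence read after ONE Glo. Fold change vs DMSO control; EC50 by nonlinear regression; 3 independent experiments, 16 replicates.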

[10] = tested on: PSA and TMPRSS2 mRNA expression in VCaP cells; test: Quantitative RT-PCR of AR-regulated genes, VCaP; type: cell-based, human; details: 0.1 - 10μM eplerenone, 5 hours
Summary of the method: as §1

wild-type (WT)-AR [11] = details: cited from earlier work

CNC(=O)c1ccc(N2C(=S)N(c3ccc(C#N)c(C(F)(F)F)c3)C(=O)C2(C)C)cc1F [MDV3100]
growth inhibition of VCaP cells stimulated by spironolactone (VCaP cells): more profound inhibition | growth inhibition of LNCaP cells stimulated by eplerenone (LNCaP cells): more profound inhibition | growth inhibition of LNCaP cells stimulated by spironolactone (LNCaP cells): more profound inhibition | inhibition of induction of TMPRSS2 expression by eplerenone ([1]; LNCaP, 10μM eplerenone, 10μM MDV3100, 5 hours): more significantly than bicalutamide or abiraterone

C[C@]12CC[C@H](O)CC1=CC[C@@H]1[C@@H]2CC[C@]2(C)C(c3cccnc3)=CC[C@@H]12 [abiraterone]
objective tumor responses, CRPC patients [2]: up to 60% | binding to the AR (AR): failed to identify binding | effect on AR levels (AR): dose-dependent decrease in AR levels | EC50 (WT-AR): 13.4 µM | solubility (Solubility in cell media): > 25 µM | growth inhibition of VCaP cells stimulated by spironolactone (VCaP cells): dose-proportional growth inhibition | doses with significant inhibition of proliferation of VCaP (VCaP cells; CSS with 0.1nM R1881, 7 days): ≥ 5 µM | doses safely tolerated [3]: at least 2000 mg daily | EC50 (T877A-AR [4]): 7.9 µM | inhibition of activation of T877A-AR by 1μM eplerenone (T877A-AR [5]): significantly inhibited | growth inhibition of LNCaP cells stimulated by eplerenone (LNCaP cells): dose-proportional growth inhibition | growth inhibition of LNCaP cells stimulated by spironolactone (LNCaP cells): dose-proportional growth inhibition | doses with significant inhibition of proliferation of LNCaP (LNCaP cells; CSS with 0.1nM R1881, 7 days): ≥ 5 µM | inhibitory effect on proliferation of DU145 (DU145): No inhibitory effect was observed | inhibitory effect on proliferation of PC-3 (PC-3): No inhibitory effect was observed | regulation of PSA and TMPRSS2 in LNCaP cells treated with abiraterone ([1]; 5μM abiraterone, 0.1nM R1881, 5 hours): down-regulation | EC50 (LNCaP (T877A-AR)): 2.6 µM | inhibition of stimulated WT and mutant AR activity ([6]; 0.1nM R1881, 16 hours): dose-proportional inhibition | AR inhibition ([6]; 1μM abiraterone): up to 32% | increase in reporter-luciferase activity (agonistic activity) with WT-AR or any mutation tested ([6]; doses up to 25μM): did not observe an increase in reporter-luciferase activity; also recorded: no agonistic activity was observed | inhibition of R629Q-AR ([7]; COS-7, 10nM DHT, compared with PC-3 ARE3-luciferase assay): Higher concentrations of abiraterone were required | inhibition of WT-AR, T877A-AR, G142V-AR, P533S-AR, T575A-AR and H874Y-AR ([7]; COS-7, activated by 10nM DHT for 24 hours, 0.1 - 5μM): dose-proportional inhibition

CC(O)(CS(=O)(=O)c1ccc(F)cc1)C(=O)Nc1ccc(C#N)c(C(F)(F)F)c1 (stereo not shown) [bicalutamide]
activation of W741C-AR (W741C-AR): activated

C[C@@H]1C[C@H]2[C@@H]3CCC4=CC(=O)C=C[C@]4(C)[C@@]3(F)[C@@H](O)C[C@]2(C)[C@@]1(O)C(=O)CO [dexamethasone]
activation of WT-AR (wild-type (WT)-AR [8]): do not activate

COC(=O)[C@@H]1CC2=CC(=O)CC[C@]2(C)[C@@]23O[C@@H]2C[C@@]2(C)[C@@H](CC[C@@]24CCC(=O)O4)[C@H]13 [eplerenone]
Cmax [9]: 1720 ± 280 ng/mL | Cmax ([9]; read-out: Cmax (equivalent)): 4.2 µM | proliferation of VCaP (WT-AR) (VCaP cells): only spironolactone increased the proliferation | proliferation of hormone-stripped LNCaP (T877A-AR) (LNCaP cells): increased proliferation | activation of D879G-AR (D879G-AR): does not activate | expression of PSA and TMPRSS2 in VCaP [10]: not in VCaP | expression of PSA and TMPRSS2 in LNCaP ([1]; 0.1 - 10μM eplerenone, 5 hours): significantly increased expression | binding and activation of wild-type (WT)-AR (wild-type (WT)-AR [11]): did not bind and activate | activation of W741C-AR (W741C-AR): does not activate | activation of WT-AR (wild-type (WT)-AR [8]): does not activate

C[C@]12C=CC(=O)C=C1CC[C@@H]1[C@@H]2C(=O)C[C@@]2(C)[C@H]1CC[C@]2(O)C(=O)CO [prednisone]
activation of WT-AR (wild-type (WT)-AR [8]): do not activate

CC(=O)S[C@@H]1CC2=CC(=O)CC[C@]2(C)[C@H]2CC[C@@]3(C)[C@@H](CC[C@@]34CCC(=O)O4)[C@H]12 [spironolactone]
proliferation of VCaP (WT-AR) (VCaP cells): increased the proliferation | proliferation of hormone-stripped LNCaP (T877A-AR) (LNCaP cells): increased proliferation | activation of D879G-AR (D879G-AR): activates | activation of WT-AR (wild-type (WT)-AR [8]): activates
